From ChEMBL document CHEMBL1131065, “1,4- and 2,6-disubstituted amidoanthracene-9,10-dione derivatives as inhibitors of human telomerase” (J Med Chem, 1998)
Calls of active or inactive are those of the source. The calls are words filed in the database; no cut-off is given here.

Experiments:
[1] = target: T1, Telomerase reverse transcriptase (Homo sapiens, UniProt O14746); assay: Inhibition of telomerase activity
How it was run: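 Modified cell-free TRAP using CHAPS lysate of exponentially growing A2780 cells. Protein (0.04 µg) incubated with TS primer, 50 µM dNTPs and [α-32P]dCTP in TRAP buffer (pH 8.3) ± compound at 1–50 µM for 20 min at 25 °C. Telomerase heat-killed at 80 °C, then 31-cycle PCR with CX primer and Taq. Products read by denaturing gel/phosphorimaging or TCA filter scintillation counting. IC50 taken relative to controls.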

A2780 = assay: Concentration required to inhibit A2780-cell growth by 50%; assay type: functional, cell-based; conditions: Homo sapiens
How it was run: (§1)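 Human ovarian carcinoma cells grown as monolayers in DMEM with 10% FBS, 2 mM glutamine and 0.5 µg/mL hydrocortisone under 6% CO2. 3000–6000 cells per well, attached overnight. Salts dissolved in water, added in quadruplicate at final 0.05, 0.25, 1, 5 and 25 µM for 96 h. Cells fixed with TCA and stained with SRB, absorbance read at 540 nm. IC50 taken from mean absorbance as % of untreated control.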

SK-OV-3 = assay: Concentration required to inhibit SKOV-3-cell growth by 50%; assay type: functional, cell-based; conditions: Homo sapiens; how it was run: as §1
CH1 = assay: Concentration required to inhibit CH1-cell growth by 50%; assay type: functional, cell-based; conditions: Homo sapiens; how it was run: as §1
[2] = target: DNA polymerase I, thermostable (Thermus aquaticus) (UniProt P19821); assay: Inhibition of Taq polymerase at 10 uM (Slight inhibition)
DNA polymerase I, thermostable (Thermus aquaticus), sequence (P19821 whole entry): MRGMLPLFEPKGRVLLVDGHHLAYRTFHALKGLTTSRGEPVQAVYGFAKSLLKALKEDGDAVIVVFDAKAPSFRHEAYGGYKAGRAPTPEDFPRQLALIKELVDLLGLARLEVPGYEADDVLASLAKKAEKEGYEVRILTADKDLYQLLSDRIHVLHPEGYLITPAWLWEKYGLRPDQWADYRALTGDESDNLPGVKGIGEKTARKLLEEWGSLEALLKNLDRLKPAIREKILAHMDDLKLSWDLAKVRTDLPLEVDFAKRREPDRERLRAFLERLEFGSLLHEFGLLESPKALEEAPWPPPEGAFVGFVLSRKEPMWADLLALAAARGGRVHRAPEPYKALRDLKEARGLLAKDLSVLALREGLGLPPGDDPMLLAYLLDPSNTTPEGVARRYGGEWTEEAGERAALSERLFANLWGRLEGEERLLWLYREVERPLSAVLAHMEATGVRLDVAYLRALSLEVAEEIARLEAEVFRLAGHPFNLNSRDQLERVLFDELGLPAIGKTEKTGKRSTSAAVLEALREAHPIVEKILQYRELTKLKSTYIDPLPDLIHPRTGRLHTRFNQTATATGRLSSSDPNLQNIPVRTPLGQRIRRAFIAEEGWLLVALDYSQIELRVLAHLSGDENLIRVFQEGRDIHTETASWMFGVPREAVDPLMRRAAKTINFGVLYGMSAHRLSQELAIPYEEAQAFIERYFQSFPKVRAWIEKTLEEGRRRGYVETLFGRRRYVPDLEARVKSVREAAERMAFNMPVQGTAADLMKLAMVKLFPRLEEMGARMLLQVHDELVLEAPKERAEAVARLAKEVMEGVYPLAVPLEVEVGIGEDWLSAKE
How it was run: (§2)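 Compound at final 10 µM in a PCR mix: pCI-neo vector template, forward/reverse primers, Tris-HCl pH 8.8 buffer, 2.5 mM MgCl2, 200 µM each dNTP, 1.25 U thermostable polymerase. Run 30 cycles (94/55/72 °C). Products separated on 2% agarose with ethidium bromide and compared to a no-drug water control (~1 kb product); inhibition graded semiquantitatively.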

[3] = target: DNA polymerase I, thermostable (Thermus aquaticus) (UniProt P19821); assay: Inhibition of Taq polymerase at 50 uM (Total inhibition)
How it was run: (§3)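 Compound at final 50 µM in PCR with pCI-neo template and primers, Tris-HCl pH 8.8 buffer, 2.5 mM MgCl2, 200 µM each dNTP, 1.25 U thermostable polymerase. Run 30 cycles of 94 °C 1 min, 55 °C 1 min, 72 °C 2.5 min. Agarose/ethidium bromide read-out against a water no-drug control, scored semiquantitatively.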

[4] = target: DNA polymerase I, thermostable (Thermus aquaticus) (UniProt P19821); assay: Inhibition of Taq polymerase at 10 uM (No inhibition); how it was run: as §2
[5] = target: DNA polymerase I, thermostable (Thermus aquaticus) (UniProt P19821); assay: Inhibition of Taq polymerase at 50 uM (No inhibition); how it was run: as §3
[6] = target: T1, Telomerase reverse transcriptase; assay: Concentration required to inhibit telomerase activity
How it was run: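 Cell-free modified TRAP assay. Enzyme source is a CHAPS lysate of exponentially growing A2780 ovarian carcinoma cells, which was clarified and stored at -80 °C. Protein (0.04 μg) was incubated with TS primer, dNTPs and [α-32P]dCTP in TRAP buffer (pH 8.3) ± agent at 1, 5, 10, 20 and 50 μM for 20 min at 25 °C. Telomerase was then heat-inactivated at 80 °C, followed by 31-cycle PCR with CX primer. Products were quantified by gel phosphorimaging or by TCA-precipitated filter scintillation counting. IC50 is relative to controls.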

[7] = target: DNA polymerase I, thermostable (Thermus aquaticus) (UniProt P19821); assay: Inhibition of Taq polymerase at 10 uM (Significant inhibition); how it was run: as §2

T1 sequence (O14746 whole entry): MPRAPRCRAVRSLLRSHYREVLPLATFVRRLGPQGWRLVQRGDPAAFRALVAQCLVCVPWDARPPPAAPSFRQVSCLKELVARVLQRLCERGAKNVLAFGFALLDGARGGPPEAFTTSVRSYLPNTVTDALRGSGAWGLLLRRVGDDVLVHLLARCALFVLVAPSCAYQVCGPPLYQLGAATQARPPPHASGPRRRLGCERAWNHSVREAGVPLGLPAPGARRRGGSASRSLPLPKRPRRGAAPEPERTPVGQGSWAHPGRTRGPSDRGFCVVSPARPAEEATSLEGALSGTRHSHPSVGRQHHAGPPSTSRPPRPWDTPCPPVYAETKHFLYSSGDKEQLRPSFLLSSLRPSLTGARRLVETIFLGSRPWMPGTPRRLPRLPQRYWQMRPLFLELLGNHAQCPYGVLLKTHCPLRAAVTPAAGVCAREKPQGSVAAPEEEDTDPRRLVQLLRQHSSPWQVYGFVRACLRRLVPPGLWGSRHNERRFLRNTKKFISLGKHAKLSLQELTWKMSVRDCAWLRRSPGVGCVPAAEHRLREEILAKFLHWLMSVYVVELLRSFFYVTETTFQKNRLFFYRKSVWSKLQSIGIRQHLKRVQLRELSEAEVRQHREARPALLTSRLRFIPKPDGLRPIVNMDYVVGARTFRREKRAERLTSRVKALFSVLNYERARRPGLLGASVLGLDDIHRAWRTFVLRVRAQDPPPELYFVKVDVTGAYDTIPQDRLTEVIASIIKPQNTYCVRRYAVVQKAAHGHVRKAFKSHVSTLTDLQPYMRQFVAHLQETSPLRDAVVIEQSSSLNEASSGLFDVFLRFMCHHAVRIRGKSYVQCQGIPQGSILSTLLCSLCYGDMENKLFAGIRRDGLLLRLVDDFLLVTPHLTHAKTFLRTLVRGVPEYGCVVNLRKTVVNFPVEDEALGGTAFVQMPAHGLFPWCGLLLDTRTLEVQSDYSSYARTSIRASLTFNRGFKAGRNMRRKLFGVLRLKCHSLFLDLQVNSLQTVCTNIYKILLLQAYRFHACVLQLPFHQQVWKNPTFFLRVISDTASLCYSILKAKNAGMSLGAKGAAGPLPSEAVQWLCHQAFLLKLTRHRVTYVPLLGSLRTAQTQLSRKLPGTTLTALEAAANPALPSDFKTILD

SMILES: O=C(CCN1CCN(CCO)CC1)Nc1ccc2c(c1)C(=O)c1ccc(NC(=O)CCN3CCN(CCO)CC3)cc1C2=O
- IC50 [1]: 16500 nM
- IC50 (A2780): 11000 nM
- IC50 (SK-OV-3): 7000 nM
- IC50 (CH1): 7900 nM

SMILES: CCC[N+](C)(CCC)CCC(=O)Nc1ccc(NC(=O)CC[N+](C)(CCC)CCC)c2c1C(=O)c1ccccc1C2=O
- IC50 (A2780): 1400 nM
- IC50 (SK-OV-3): 16000 nM
- IC50 (CH1): 4450 nM

SMILES: O=C(CN1CCCCC1)Nc1ccc2c(c1)C(=O)c1ccc(NC(=O)CN3CCCCC3)cc1C2=O
- IC50 [1]: > 50000 nM
- IC50 (A2780): 1650 nM
- IC50 (SK-OV-3): 5000 nM
- IC50 (CH1): 5050 nM

SMILES: C[N+]1(CCC(=O)Nc2ccc3c(c2)C(=O)c2ccc(NC(=O)CC[N+]4(C)CCCCC4CO)cc2C3=O)CCCCC1CO (centres undefined)
- IC50 (A2780): 1250 nM
- IC50 (SK-OV-3): 1800 nM
- IC50 (CH1): 2300 nM

SMILES: O=C(CCN1CCCCC1CO)Nc1ccc2c(c1)C(=O)c1ccc(NC(=O)CCN3CCCCC3CO)cc1C2=O (centres undefined)
- IC50 (A2780): 2450 nM
- IC50 (SK-OV-3): 2400 nM
- IC50 (CH1): 14500 nM

SMILES: O=C1c2c(O)ccc(O)c2C(=O)c2c(NCCNCCO)ccc(NCCNCCO)c21
- inhibition [2]: Weak inhibition
- inhibition [3]: Weak inhibition

SMILES: C[N+]1(CCC(=O)Nc2ccc3c(c2)C(=O)c2ccc(NC(=O)CC[N+]4(C)CCCCC4)cc2C3=O)CCCCC1
- IC50 (A2780): < 1000 nM
- IC50 (SK-OV-3): 2200 nM
- IC50 (CH1): 1850 nM

SMILES: CCCN(CCC)CCC(=O)Nc1ccc(NC(=O)CCN(CCC)CCC)c2c1C(=O)c1ccccc1C2=O
- IC50 [1]: 50000 nM
- Taq inhibition [4]: inactive
- IC50 (A2780): 130 nM
- Taq inhibition [5]: inactive
- IC50 (SK-OV-3): 4500 nM
- IC50 (CH1): 480 nM

SMILES: C[N+]1(CC(=O)Nc2ccc3c(c2)C(=O)c2ccc(NC(=O)C[N+]4(C)CCCCC4)cc2C3=O)CCCCC1
- IC50 (A2780): 6500 nM
- IC50 (SK-OV-3): 9000 nM
- IC50 (CH1): 4300 nM

SMILES: O=C(CCN1CCCCC1CO)Nc1ccc(NC(=O)CCN2CCCCC2CO)c2c1C(=O)c1ccccc1C2=O (centres undefined)
- IC50 (A2780): 20 nM
- IC50 (SK-OV-3): 270 nM
- IC50 (CH1): 64 nM

SMILES: C[N+]1(CC(=O)Nc2ccc3c(c2)C(=O)c2ccc(NC(=O)C[N+]4(C)CCOCC4)cc2C3=O)CCOCC1
- IC50 (A2780): 13000 nM
- IC50 (SK-OV-3): 45500 nM
- IC50 (CH1): 18000 nM

SMILES: C[N+]1(CCC(=O)Nc2ccc(NC(=O)CC[N+]3(C)CCOCC3)c3c2C(=O)c2ccccc2C3=O)CCOCC1
- IC50 [1]: 34500 nM
- IC50 (A2780): 760 nM
- IC50 (SK-OV-3): 8500 nM
- IC50 (CH1): 1650 nM

SMILES: CN(C)CCC(=O)Nc1ccc2c(c1)C(=O)c1ccc(NC(=O)CCN(C)C)cc1C2=O
- IC50 (A2780): 2550 nM
- IC50 (SK-OV-3): 2900 nM
- IC50 (CH1): 1800 nM

SMILES: CCCN(CCC)CCC(=O)Nc1ccc2c(c1)C(=O)c1ccc(NC(=O)CCN(CCC)CCC)cc1C2=O
- IC50 [1]: > 50000 nM
- IC50 (A2780): 380 nM
- IC50 (SK-OV-3): 2400 nM
- IC50 (CH1): 1400 nM

SMILES: O=C(CN1CCOCC1)Nc1ccc2c(c1)C(=O)c1ccc(NC(=O)CN3CCOCC3)cc1C2=O
- IC50 [1]: > 50000 nM
- IC50 (A2780): 5900 nM
- IC50 (SK-OV-3): 4500 nM
- IC50 (CH1): 4150 nM

SMILES: Nc1nc2c(ncn2[C@H]2CC[C@@H](COP(=O)(O)OP(=O)(O)OP(=O)(O)O)O2)c(=O)[nH]1 [DIDEOXY GUANOSINE TRIPHOSPHATE]
- IC50 [6]: 8600 nM

SMILES: O=C(CCN1CCCCC1)Nc1ccc2c(c1)C(=O)c1ccc(NC(=O)CCN3CCCCC3)cc1C2=O
- IC50 [1]: 4500 nM
- IC50 (A2780): 1300 nM
- IC50 (SK-OV-3): 4000 nM
- IC50 (CH1): 5900 nM

SMILES: C[N+]1(CCC(=O)Nc2ccc(NC(=O)CC[N+]3(C)CCCCC3CO)c3c2C(=O)c2ccccc2C3=O)CCCCC1CO (centres undefined)
- IC50 [1]: 9400 nM
- IC50 (A2780): 380 nM
- IC50 (SK-OV-3): 1500 nM
- IC50 (CH1): 540 nM

SMILES: CCC[N+](C)(CCC)CCC(=O)Nc1ccc2c(c1)C(=O)c1ccc(NC(=O)CC[N+](C)(CCC)CCC)cc1C2=O
- IC50 (A2780): 500 nM
- IC50 (SK-OV-3): 2000 nM
- IC50 (CH1): 680 nM

SMILES: C[N+](C)(C)CCC(=O)Nc1ccc(NC(=O)CC[N+](C)(C)C)c2c1C(=O)c1ccccc1C2=O
- IC50 (A2780): 2150 nM
- IC50 (SK-OV-3): 11500 nM
- IC50 (CH1): 2000 nM

SMILES: CN(C)CCC(=O)Nc1ccc(NC(=O)CCN(C)C)c2c1C(=O)c1ccccc1C2=O
- inhibition [2]: Weak inhibition
- IC50 (A2780): 16 nM
- IC50 (SK-OV-3): 360 nM
- inhibition [3]: Weak inhibition
- IC50 (CH1): 40 nM

SMILES: O=C(CCN1CCOCC1)Nc1ccc(NC(=O)CCN2CCOCC2)c2c1C(=O)c1ccccc1C2=O
- IC50 [1]: 33500 nM
- IC50 (A2780): 3700 nM
- IC50 (SK-OV-3): 21000 nM
- IC50 (CH1): 1950 nM

SMILES: O=C(CCN1CCOCC1)Nc1ccc2c(c1)C(=O)c1ccc(NC(=O)CCN3CCOCC3)cc1C2=O
- IC50 [1]: > 50000 nM
- IC50 (A2780): 4800 nM
- IC50 (SK-OV-3): 9000 nM
- IC50 (CH1): 20000 nM

SMILES: C[N+](C)(C)CCC(=O)Nc1ccc2c(c1)C(=O)c1ccc(NC(=O)CC[N+](C)(C)C)cc1C2=O
- IC50 [1]: 17300 nM
- IC50 (A2780): 2250 nM
- IC50 (SK-OV-3): 4400 nM
- IC50 (CH1): 1900 nM

SMILES: C[N+]1(CCC(=O)Nc2ccc(NC(=O)CC[N+]3(C)CCCCC3)c3c2C(=O)c2ccccc2C3=O)CCCCC1
- IC50 [1]: 11100 nM
- IC50 (A2780): 1750 nM
- IC50 (SK-OV-3): 32500 nM
- IC50 (CH1): 4300 nM

SMILES: O=C(CCN1CCCCC1)Nc1ccc(NC(=O)CCN2CCCCC2)c2c1C(=O)c1ccccc1C2=O
- IC50 (A2780): 290 nM
- IC50 (SK-OV-3): 2400 nM
- IC50 (CH1): 260 nM

SMILES: C[N+]1(CCC(=O)Nc2ccc3c(c2)C(=O)c2ccc(NC(=O)CC[N+]4(C)CCOCC4)cc2C3=O)CCOCC1
- IC50 (A2780): 1900 nM
- IC50 (SK-OV-3): 3000 nM
- IC50 (CH1): 1700 nM

SMILES: COc1cccc2c1C(=O)c1c(O)c3c(c(O)c1C2=O)C[C@@](O)(C(=O)CO)C[C@@H]3O[C@H]1C[C@H](N)[C@H](O)[C@H](C)O1 [DOXORUBICIN]
- IC50 (A2780): 9.6 nM
- IC50 (SK-OV-3): 78 nM
- inhibition [7]: Weak activity
- inhibition [3]: Active
- IC50 (CH1): 6.3 nM
